Columns and labels:
[1] = target: LSD1-CoREST-HDAC1 complex (Homo sapiens, UniProt Q13547); experiment: AMC-fluorescence histone deacetylase inhibition assay with purified complex; type: biochemical; settings: compared with CI-994, Fig 3A
[2] = system: Histone 3 Lysine 56 acetylation (H3K56Ac); experiment: H3K56 acetylation by quantitative western blotting in ES cells; type: cell-based; settings: E14 mouse ES cells, 24h; CI-994 = 40μM, Panobinostat = 30 nM
[3] = system: HCT116 cells; experiment: Cell viability of HCT116 cells by flow cytometry; type: cell-based, human; settings: HCT116, 40μM, 48 hours
Method in brief: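 Human colon cancer HCT116 cells were exposed to the test compound at 10 and 40 μM. A reference class I HDAC inhibitor was run alongside. Viability was scored by flow cytometry after 48 h of treatment.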

Chain of LSD1-CoREST-HDAC1 complex (Q13547 whole entry, other chains not shown): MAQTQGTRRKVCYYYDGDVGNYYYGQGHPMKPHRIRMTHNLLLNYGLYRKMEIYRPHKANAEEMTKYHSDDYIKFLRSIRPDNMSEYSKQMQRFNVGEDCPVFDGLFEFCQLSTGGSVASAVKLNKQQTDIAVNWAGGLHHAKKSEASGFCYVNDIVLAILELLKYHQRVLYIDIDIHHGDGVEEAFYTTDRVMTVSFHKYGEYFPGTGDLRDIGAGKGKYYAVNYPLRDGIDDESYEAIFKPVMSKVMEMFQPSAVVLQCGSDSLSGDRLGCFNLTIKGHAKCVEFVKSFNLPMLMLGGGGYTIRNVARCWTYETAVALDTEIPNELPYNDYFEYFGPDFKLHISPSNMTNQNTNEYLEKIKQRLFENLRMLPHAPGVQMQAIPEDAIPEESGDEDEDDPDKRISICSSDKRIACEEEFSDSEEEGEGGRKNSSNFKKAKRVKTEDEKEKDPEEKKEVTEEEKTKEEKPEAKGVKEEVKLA
Chain of LSD1-CoREST-HDAC1 complex (Q9UKL0 86-485 partner limits assumed, other chains not shown): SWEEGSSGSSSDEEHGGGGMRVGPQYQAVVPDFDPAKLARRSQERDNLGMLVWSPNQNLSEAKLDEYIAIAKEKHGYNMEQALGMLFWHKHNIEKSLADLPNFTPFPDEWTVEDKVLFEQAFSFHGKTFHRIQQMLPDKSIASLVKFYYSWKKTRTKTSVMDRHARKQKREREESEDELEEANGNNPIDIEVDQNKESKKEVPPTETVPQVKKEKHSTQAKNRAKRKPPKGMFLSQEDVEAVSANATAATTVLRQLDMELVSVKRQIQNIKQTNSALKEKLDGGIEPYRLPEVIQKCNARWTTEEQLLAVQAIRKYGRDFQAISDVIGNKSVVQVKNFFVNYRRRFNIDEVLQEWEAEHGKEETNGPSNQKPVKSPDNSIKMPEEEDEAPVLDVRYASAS

SMILES: CC(=O)Nc1ccc(C(=O)Nc2ccccc2NC(=O)OC(C)(C)C)cc1 [Compound 5]
- HDAC inhibition of the LSD1-CoREST-HDAC1 complex (in words) [1]: no HDAC inhibition

SMILES: Cc1[nH]c2ccccc2c1CCNCc1ccc(/C=C/C(=O)NO)cc1 [Panobinostat]
- H3K56 acetylation increase, fold compared to non-treated cells [2]: 15-20 fold

SMILES: CC(=O)Nc1ccc(C(=O)Nc2ccccc2N)cc1 [CI-994]
- Cell death [3]: 73%
